Test results published in ChEMBL document CHEMBL1139798, “Synthesis of chlorogenic acid derivatives with promising antifungal activity” (Bioorg Med Chem, 2007).
Values after ≈ are worked out from the molar mass of the structure shown.

What was measured:
[1] = Lethality in brine shrimp at 100 ug/ml; assay type: organism-based; details: artemia, in vivo; read-out: Activity
[2] = tested on: Candida albicans; experiment: Antifungal activity against Candida albicans ATCC 90028 after 18 to 24 hrs; assay type: functional
Outline: (§1)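 Broth dilution following NCCLS guidelines. Final compound concentrations ran from 0.12 to 64. MIC was taken as the lowest concentration giving 80% inhibition of growth relative to the drug-free control.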

[3] = tested on: Cryptococcus neoformans; experiment: Antifungal activity against Cryptococcus neoformans ATCC 32045 after 48 to 72 hrs; assay type: functional; outline: as §1
[4] = tested on: Aspergillus fumigatus; experiment: Antifungal activity against Aspergillus fumigatus ATCC 13073 after 48 hrs; assay type: functional; details: ATCC 13073, 48 h; outline: as §1
[5] = tested on: Pichia kudriavzevii; experiment: Antifungal activity against Candida krusei ATCC 6258; assay type: functional

Structure (SMILES) | mortality at 100 ug/ml [1] [%] | MIC [2] [µg/mL] | MIC [3] [µg/mL] | MIC [4] [µg/mL] | MIC [5] [µg/mL]
CCCCCCCCOc1ccc(NC(=O)C(CCCN)NC(=O)[C@]2(O)C[C@@H](O)[C@@H](O)[C@H](OC(=O)/C=C/c3ccc(O)c(O)c3)C2)cc1 (stereo not given in full) | 37.5 | 4 (≈ 5.95 µM) | 1 (≈ 1.49 µM) | 16 (≈ 23.8 µM) | 
CCCCCCCCOc1ccc(NC(=O)C(CCCNC(=O)OC(C)(C)C)NC(=O)[C@]2(O)C[C@@H](O)[C@@H](O)[C@H](OC(=O)/C=C/c3ccc(O)c(O)c3)C2)cc1 (stereo not given in full) | 25 | 2 (≈ 2.59 µM) | 1 (≈ 1.3 µM) | > 64 | 
CCCCCCCCOc1ccc(NC(=O)C(CO)NC(=O)[C@]2(O)C[C@@H](O)[C@@H](O)[C@H](OC(=O)/C=C/c3ccc(O)c(O)c3)C2)cc1 (stereo not given in full) | 18.8 | > 64 | 4 (≈ 6.2 µM) | > 64 | 
CCCCCCCCOc1ccc(NC(=O)C(CCCN)NC(=O)[C@]2(O)C[C@@H](O)[C@@H](O)[C@H](OC(=O)/C=C/c3ccc(O)cc3)C2)cc1 (stereo not given in full) | 100 | 8 (≈ 12.2 µM) | 4 (≈ 6.1 µM) | 32 (≈ 48.8 µM) | 
CCCCCCCCOc1ccc(NC(=O)[C@]2(O)C[C@@H](O)[C@@H](O)[C@H](OC(=O)/C=C/c3ccc(O)c(O)c3)C2)cc1 | 50 | 8 (≈ 14.3 µM) | 2 (≈ 3.59 µM) | > 64 | 
CCCCCCCCOc1ccc(NC(=O)C(CC(=O)OC(C)(C)C)NC(=O)[C@@]2(O)C[C@@H](OC(=O)/C=C/c3ccc(O)c(O)c3)[C@@H]3OC(C)(C)O[C@@H]3C2)cc1 (stereo not given in full) | 56.2 | > 64 | 2 (≈ 2.6 µM) | > 64 | 
CCCCCCCCOc1ccc(NC(=O)C(CCCNC(=O)OC(C)(C)C)NC(=O)[C@@]2(O)C[C@@H](OC(=O)/C=C/c3ccc(O)c(O)c3)[C@@H]3OC(C)(C)O[C@@H]3C2)cc1 (stereo not given in full) | 12.5 | > 64 | 2 (≈ 2.46 µM) | > 64 | 
CCCCCCCCOc1ccc(NC(=O)C(COC(C)(C)C)NC(=O)[C@@]2(O)C[C@@H](OC(=O)/C=C/c3ccc(O)c(O)c3)[C@@H]3OC(C)(C)O[C@@H]3C2)cc1 (stereo not given in full) | 31.3 | 32 (≈ 43.2 µM) | 2 (≈ 2.7 µM) | > 64 | 
CCCCCCCCOc1ccc(NC(=O)[C@@]2(O)C[C@@H](OC(=O)/C=C/c3ccc(O)c(O)c3)[C@@H]3OC(C)(C)O[C@@H]3C2)cc1 | 100 | 16 (≈ 26.8 µM) | 2 (≈ 3.35 µM) | > 64 | 
OC(Cn1cncn1)(Cn1cncn1)c1ccc(F)cc1F [FLUCONAZOLE] |  | 0.25 (≈ 0.816 µM) | 0.5 (≈ 1.63 µM) | > 64 | 
CCCCCCCCOc1ccc(NC(=O)C(CCCN)NC(=O)[C@]2(O)C[C@@H](O)[C@@H](O)[C@H](OC(=O)CCc3ccc(O)c(O)c3)C2)cc1 (stereo not given in full) | 10.5 | 16 (≈ 23.7 µM) | 8 (≈ 11.9 µM) | 64 (≈ 95 µM) | 
CCCCCCCCOc1ccc(NC(=O)C(CCCNC(=O)OC(C)(C)C)NC(=O)[C@]2(O)C[C@@H](O)[C@@H](O)[C@H](OC(=O)/C=C/c3ccc(O)cc3)C2)cc1 (stereo not given in full) | 31.6 | > 64 | > 64 | > 64 | 
CCCCCCCCOc1ccc(NC(=O)C(COC(C)(C)C)NC(=O)[C@]2(O)C[C@@H](O)[C@@H](O)[C@H](OC(=O)/C=C/c3ccc(O)c(O)c3)C2)cc1 (stereo not given in full) | 31.1 | 4 (≈ 5.71 µM) | 2 (≈ 2.85 µM) | > 64 | 
CCCCCCCCOc1ccc(NC(=O)C(CC(=O)OC(C)(C)C)NC(=O)[C@]2(O)C[C@@H](O)[C@@H](O)[C@H](OC(=O)/C=C/c3ccc(O)c(O)c3)C2)cc1 (stereo not given in full) | 37.5 | 2 (≈ 2.74 µM) | 2 (≈ 2.74 µM) | > 64 | 
CCCCCCCCOc1ccc(NC(=O)C(CC(=O)O)NC(=O)[C@]2(O)C[C@@H](O)[C@@H](O)[C@H](OC(=O)/C=C/c3ccc(O)c(O)c3)C2)cc1 (stereo not given in full) | 6.3 | 64 (≈ 95.1 µM) | 16 (≈ 23.8 µM) | > 64 | 
C[C@@H]1[C@H](O)[C@@H](C)/C=C/C=C/C=C/C=C/C=C/C=C/C=C/[C@H](O[C@@H]2O[C@H](C)[C@@H](O)[C@H](N)[C@@H]2O)C[C@@H]2O[C@](O)(C[C@@H](O)C[C@@H](O)[C@H](O)CC[C@@H](O)C[C@@H](O)CC(=O)O[C@H]1C)C[C@H](O)[C@H]2C(=O)O [AMPHOTERICIN B] |  | 0.5 (≈ 0.541 µM) |  |  | 
CCCCCCCCOc1ccc(NC(=O)C(NC(=O)[C@@]2(O)C[C@@H](OC(=O)/C=C/c3ccc(O)c(O)c3)[C@@H]3OC(C)(C)O[C@@H]3C2)C(C)OC(C)(C)C)cc1 (stereo not given in full) | 6.2 | 32 (≈ 42.4 µM) | 4 (≈ 5.3 µM) | > 64 | 
CCCCCCCCOc1ccc(NC(=O)C(NC(=O)[C@]2(O)C[C@@H](O)[C@@H](O)[C@H](OC(=O)/C=C/c3ccc(O)c(O)c3)C2)C(C)O)cc1 (stereo not given in full) | 12.5 | 8 (≈ 12.1 µM) | 2 (≈ 3.04 µM) | > 64 | 2 (≈ 3.04 µM)
O=C(/C=C/c1ccc(O)c(O)c1)O[C@@H]1C[C@](O)(C(=O)O)C[C@@H](O)[C@H]1O [CHLOROGENIC ACID] | 100 | > 64 |  |  | > 64
CCCCCCCCOc1ccc(NC(=O)C(CCCNC(=O)OC(C)(C)C)NC(=O)[C@]2(O)C[C@@H](O)[C@@H](O)[C@H](OC(=O)CCc3ccc(O)c(O)c3)C2)cc1 (stereo not given in full) | 21.1 | > 64 | 4 (≈ 5.17 µM) | > 64 | 
CCCCCCCCOc1ccc(NC(=O)C(CCCNC(=O)OC(C)(C)C)NC(=O)[C@@]2(O)C[C@@H](OC(=O)/C=C/c3ccc(O)cc3)[C@@H]3OC(C)(C)O[C@@H]3C2)cc1 (stereo not given in full) | 0 | > 64 | > 64 | > 64 | 
CCCCCCCCOc1ccc(NC(=O)C(NC(=O)[C@]2(O)C[C@@H](O)[C@@H](O)[C@H](OC(=O)/C=C/c3ccc(O)c(O)c3)C2)C(C)OC(C)(C)C)cc1 (stereo not given in full) | 50 | 2 (≈ 2.8 µM) | 1 (≈ 1.4 µM) | > 64 | 2 (≈ 2.8 µM)
